In ChEMBL document CHEMBL5715959, “Inhibition of histone methyltransferase EZH2 in Schistosoma mansoni in vitro by GSK343 reduces egg laying and decreases the expression of genes implicated in DNA replication and noncoding RNA metabolism” (2018):
The source made the active and inactive calls. No cut-off for these calls is given here.

How the values were obtained:
Schistosoma mansoni [1] = test: Antischistosomal activity against adult Schistosoma mansoni assessed as decreased motility incubated for 24 hrs by inverted microscope analysis relative to control; type: functional; set-up: scale not given: the % may be the effect or the level left
In short: (§1)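 Paired adult worms were cultured in RPMI/10% FBS with antibiotics at 37°C, 5% CO2, with GSK343 or 0.1% DMSO. They were viewed by inverted microscope at 3, 6, 12, 24 and 48 h. Motility was scored on a 0–3 scale (3 full movement, 1.5 partial or immobile but alive, 0 dead); death meant no movement over more than 2 min. Pairing was recorded. Three experiments, each with 10 pairs; mean ± SD.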

Schistosoma mansoni [2] = test: Antischistosomal activity against adult Schistosoma mansoni assessed as dead worms incubated for 24 hrs by inverted microscope analysis; type: functional, organism-based; in short: as §1
Schistosoma mansoni [3] = test: Antischistosomal activity against adult female Schistosoma mansoni assessed as damaged tegument with extensive sloughing at 20 uM incubated for 24 to 48 hrs by scanning electron microscopy analysis; type: functional, organism-based; details: time 24-48 hrs
In short: (§2)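 Adult couples were taken by perfusion into supplemented RPMI, one couple per well, and adapted 2 h at 37°C, 5% CO2. They were exposed to 20 μM GSK343 or 0.1% DMSO for 24 and 48 h. Fixation used modified Karnovsky with osmium post-fix, followed by ethanol dehydration, critical-point drying, gold sputtering and scanning electron microscopy of tegument surfaces.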

Schistosoma mansoni [4] = test: Antischistosomal activity against adult female Schistosoma mansoni assessed as rupture of blisters in dorsal region at 20 uM incubated for 24 to 48 hrs by scanning electron microscopy analysis; type: functional, organism-based; details: time 24-48 hrs; in short: as §2
Schistosoma mansoni [5] = test: Antischistosomal activity against adult female Schistosoma mansoni assessed as decrease in number of eggs laid at 20 uM incubated for 24 to 48 hrs by […] analysis relative to control; type: functional; set-up: scale not given: the % may be the effect or the level left; details: time 24-48 hrs
Schistosoma mansoni [6] = test: Antischistosomal activity against juvenile Schistosoma mansoni assessed as damaged anterior region at 20 to 50 uM incubated for 48 hrs by scanning electron microscopy analysis; type: functional, organism-based; details: in the assay text read “at 50 uM” for “at 20 to 50 uM”
In short: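 Juvenile worms recovered by perfusion, five per well in supplemented RPMI (10% FBS, antibiotics, 37°C, 5% CO2), 2 h adaptation, then exposed 48 h to compound or 0.1% DMSO. Fixed in modified Karnovsky reagent (pH 7.4), washed in cacodylate buffer, post-fixed 1 h in 1% osmium tetroxide, ethanol-dehydrated, critical-point dried, gold-sputtered and imaged by scanning electron microscopy.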

Schistosoma mansoni [7] = test: Cytotoxicity against juvenile Schistosoma mansoni assessed as decrease in viability at 20 to 50 uM incubated for 24 hrs by CellTiter-Glo Luminescent assay relative to control; type: functional; details: dose 20-50 µM
In short: (§3)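 Perfused juvenile worms cultured in supplemented RPMI (10% FBS, 37°C, 5% CO2), exposed 24 or 48 h to compound or 0.1% DMSO. Total parasite ATP read by luminescence, given as % of vehicle; three replicate experiments of 10 juveniles each, mean ± SD.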

Schistosoma mansoni [8] = test: Cytotoxicity against juvenile Schistosoma mansoni assessed as decrease in viability at 50 uM incubated for 48 hrs by CellTiter-Glo Luminescent assay relative to control; type: functional; in short: as §3
Schistosoma mansoni [9] = test: Antischistosomal activity against Schistosoma mansoni assessed as loss of spines at 20 uM incubated for 24 hrs by scanning electron microscopy analysis; type: functional, organism-based
In short: (§4)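 Newly transformed schistosomula were held 16 h in M169 with 2% FBS, serotonin, hypoxanthine, hydrocortisone, triiodothyronine and antibiotics at 37°C, 5% CO2, at 2,000 per well. They were then exposed to 20 μM GSK343 or 0.1% DMSO for 24 and 48 h. Fixation was modified Karnovsky (pH 7.4) with 1% osmium post-fix, then ethanol dehydration, critical-point drying, gold coating and SEM. Lengths came from three experiments, each with 20 schistosomula.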

Schistosoma mansoni [10] = test: Antischistosomal activity against Schistosoma mansoni assessed as length of schistosomula at 20 uM incubated for 24 to 48 hrs by scanning electron microscopy analysis (reference value: […]); type: functional; details: time 24-48 hrs; in short: as §4
Schistosoma mansoni [11] = test: Cytotoxicity against Schistosoma mansoni assessed as reduction in total ATP content at 20 uM incubated for 2 days by CellTiter-Glo Luminescent assay relative to control; type: functional; set-up: scale not given: the % may be the effect or the level left; details: time 2 day
In short: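 Newly transformed schistosomula pre-cultured 16 h in M169 with 2% FBS, serotonin, hypoxanthine, hydrocortisone, triiodothyronine and antibiotics at 37°C, 5% CO2, then 100–120 per well exposed up to 5 days to compound or 0.1% DMSO. ATP in intact larvae read by luminescence, expressed as % of vehicle; three replicate experiments, two-way ANOVA.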

Schistosoma mansoni [12] = test: Antischistosomal activity against Schistosoma mansoni assessed as increased H3K27ac level in schistosomula at 20 uM incubated for 48 hrs by Western blotting analysis; type: functional, organism-based
In short: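 About 10,000 schistosomula were treated 48 h with 20 μM GSK343 or vehicle, then sonicated in Triton X-100 lysis buffer with PMSF and protease inhibitors. Supernatant nuclear extract (BCA-quantified, 10 μg) was run on 15% SDS-PAGE and blotted to nitrocellulose. Blots were probed with mark-specific monoclonal antibodies, then IRDye secondaries; infrared imaging was used and signals were normalized to total H3. t-test.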

Schistosoma mansoni [13] = test: Antischistosomal activity against adult Schistosoma mansoni assessed as increased H3K4me3 level at 20 uM incubated for 48 hrs by Western blotting analysis; type: functional, organism-based
In short: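 Fifty adult worm pairs were treated 48 h with 20 μM GSK343 or vehicle in supplemented RPMI/10% FBS, then lysed in Triton buffer. Nuclear pellets were acid-extracted overnight in 0.25 M HCl at 4°C and histones were TCA-concentrated. 10 μg went on 15% SDS-PAGE and nitrocellulose, probed with anti-H3K27me3, K9ac, K27ac or K4me3, then IRDye secondaries; infrared densitometry was normalized to anti-H3. Three biological replicates; t-test.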

Schistosoma mansoni [14] = test: Antischistosomal activity against female Schistosoma mansoni assessed as down-regulated p48 mRNA level at 20 uM incubated for 48 hrs by RT-qPCR analysis; type: functional, organism-based
Schistosoma mansoni [15] = test: Antischistosomal activity against female Schistosoma mansoni assessed as down-regulated Tyrosinase 2 mRNA level at 20 uM incubated for 48 hrs by RT-qPCR analysis; type: functional, organism-based
In short: (§5)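 Schistosomula (supplemented M169) or adult worms (supplemented RPMI) were treated 48 h with 20 μM GSK343 or 0.1% DMSO at 37°C, 5% CO2. qPCR normalizer genes were chosen from RNA-seq data as those with TPM >1 and a treated/control ratio of 0.9–1.1 that were not differentially expressed. Relative expression was calculated by comparative Ct; significance by t-test.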

Schistosoma mansoni [16] = test: Antischistosomal activity against female Schistosoma mansoni assessed as down-regulated EED mRNA level at 20 uM incubated for 48 hrs by RT-qPCR analysis; type: functional, organism-based; in short: as §5
Schistosoma mansoni [17] = test: Antischistosomal activity against Schistosoma mansoni assessed as down-regulated Val7 mRNA level in schistosomula at 20 uM incubated for 48 hrs by RT-qPCR analysis; type: functional, organism-based; in short: as §5
Schistosoma mansoni [18] = test: Antischistosomal activity against Schistosoma mansoni assessed as down-regulated FA binding protein mRNA level in schistosomula at 20 uM incubated for 48 hrs by RT-qPCR analysis; type: functional, organism-based; in short: as §5
Schistosoma mansoni [19] = test: Antischistosomal activity against Schistosoma mansoni assessed as down-regulated Glucose transport protein mRNA level in schistosomula at 20 uM incubated for 48 hrs by RT-qPCR analysis; type: functional, organism-based; in short: as §5
Schistosoma mansoni [20] = test: Antischistosomal activity against Schistosoma mansoni assessed as down-regulated FGFR substrate 3 mRNA level in schistosomula at 20 uM incubated for 48 hrs by RT-qPCR analysis; type: functional, organism-based; in short: as §5

- Activity (Schistosoma mansoni [15]): Active
- Activity (Schistosoma mansoni [18]): Active
Structure (SMILES): CCCc1cc(C)[nH]c(=O)c1CNC(=O)c1cc(-c2ccnc(N3CCN(C)CC3)c2)cc2c1cnn2C(C)C
- Activity (Schistosoma mansoni [1]): 50%
- Activity (Schistosoma mansoni [2]): Active
- Activity (Schistosoma mansoni [3]): Active
- Activity (Schistosoma mansoni [4]): Active
- Activity (Schistosoma mansoni [5]): 40%
- Activity (Schistosoma mansoni [6]): Active
- Activity (Schistosoma mansoni [7]): 20%
- Activity (Schistosoma mansoni [8]): 70%
- Activity (Schistosoma mansoni [9]): Active
- Activity (Schistosoma mansoni [10]): 74 µm
- Activity (Schistosoma mansoni [11]): 40%
- Activity (Schistosoma mansoni [12]): Active
- Activity (Schistosoma mansoni [13]): Active
- Activity (Schistosoma mansoni [14]): Active
- Activity (Schistosoma mansoni [16]): Active
- Activity (Schistosoma mansoni [17]): Active
- Activity (Schistosoma mansoni [19]): Active
- Activity (Schistosoma mansoni [20]): Active
